Calls of active or inactive are those of the source. The calls are words filed in the database; no cut-off is given here.
System: RAW264.7
Experiment: Cytotoxicity against LPS-stimulated mouse RAW264.7 cells assessed as cell viability upto 50 ug/mL for 4 hrs by MTT assay in presence of 0.01 to 1 ug/mL LPS measured after 24 hrs
Assay type: cell-based
Method in brief: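 Viability of RAW 264.7 cells measured by MTT colorimetric assay after 24 h incubation with compounds. Compounds were tested up to 50 μg/mL alongside LPS at 0.01, 0.1 or 1 μg/mL, and at 100 μg/mL with 10 μg/mL LPS.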

SMILES	Activity
CC(=O)[C@H](C)CCC1=CC2=CC[C@@H]3[C@@]4(C)C[C@@H](O)[C@H](O)[C@@](C)(CO)[C@@H]4CC[C@@]3(C)[C@]2(C)CC1	Non-toxic
CC1(C)CC[C@]2(C(=O)O)CC[C@]3(C)C(=CC[C@@H]4[C@@]5(C)C[C@@H](O)[C@@H](O)[C@@](C)(CO)[C@@H]5CC[C@]43C)[C@@H]2C1	Non-toxic

System: RAW264.7
Experiment: Antiinflammatory activity against LPS-stimulated mouse RAW264.7 cells assessed as inhibition of IL-10 production at 0.5 to 50 ug/ml pretreated for 4 hrs followed by challenge with 1 ug/mL LPS for 48 hrs by ELISA relative to control
Assay type: functional, cell-based

SMILES	inhibition
CC(=O)[C@H](C)CCC1=CC2=CC[C@@H]3[C@@]4(C)C[C@@H](O)[C@H](O)[C@@](C)(CO)[C@@H]4CC[C@@]3(C)[C@]2(C)CC1	Active
CC1(C)CC[C@]2(C(=O)O)CC[C@]3(C)C(=CC[C@@H]4[C@@]5(C)C[C@@H](O)[C@@H](O)[C@@](C)(CO)[C@@H]5CC[C@]43C)[C@@H]2C1	Active

System: RAW264.7
Experiment: Antiinflammatory activity against LPS-stimulated mouse RAW264.7 cells assessed as inhibition of IL-6 production at 0.5 to 50 ug/ml pretreated for 4 hrs followed by challenge with 1 ug/mL LPS for 48 hrs by ELISA relative to control
Assay type: functional, cell-based

SMILES	inhibition
CC(=O)[C@H](C)CCC1=CC2=CC[C@@H]3[C@@]4(C)C[C@@H](O)[C@H](O)[C@@](C)(CO)[C@@H]4CC[C@@]3(C)[C@]2(C)CC1	Active
CC1(C)CC[C@]2(C(=O)O)CC[C@]3(C)C(=CC[C@@H]4[C@@]5(C)C[C@@H](O)[C@@H](O)[C@@](C)(CO)[C@@H]5CC[C@]43C)[C@@H]2C1	Active

System: RAW264.7
Experiment: Antiinflammatory activity against LPS-stimulated mouse RAW264.7 cells assessed as inhibition of IL1-beta production at 0.5 to 50 ug/ml pretreated for 4 hrs followed by challenge with 1 ug/mL LPS for 48 hrs by ELISA relative to control
Assay type: functional, cell-based

SMILES	inhibition
CC(=O)[C@H](C)CCC1=CC2=CC[C@@H]3[C@@]4(C)C[C@@H](O)[C@H](O)[C@@](C)(CO)[C@@H]4CC[C@@]3(C)[C@]2(C)CC1	Active
CC1(C)CC[C@]2(C(=O)O)CC[C@]3(C)C(=CC[C@@H]4[C@@]5(C)C[C@@H](O)[C@@H](O)[C@@](C)(CO)[C@@H]5CC[C@]43C)[C@@H]2C1	Active

System: RAW264.7
Experiment: Antiinflammatory activity against LPS-stimulated mouse RAW264.7 cells assessed as inhibition of TNFalpha production at 0.5 to 50 ug/ml pretreated for 4 hrs followed by challenge with 1 ug/mL LPS for 48 hrs by ELISA relative to control
Assay type: functional, cell-based

SMILES	inhibition
CC(=O)[C@H](C)CCC1=CC2=CC[C@@H]3[C@@]4(C)C[C@@H](O)[C@H](O)[C@@](C)(CO)[C@@H]4CC[C@@]3(C)[C@]2(C)CC1	Active
CC1(C)CC[C@]2(C(=O)O)CC[C@]3(C)C(=CC[C@@H]4[C@@]5(C)C[C@@H](O)[C@@H](O)[C@@](C)(CO)[C@@H]5CC[C@]43C)[C@@H]2C1	Active

System: HEK293
Experiment: Antiinflammatory activity against LPS-stimulated NF-kappaB activated human HEK293 cells at 200 ug/ml pretreated for 4 hrs followed by challenge with LPS for 48 hrs by luciferase assay
Assay type: functional, cell-based
Method in brief: (§1)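 NF-κB reporter 293 cells grown in DMEM with 10% FBS, penicillin 100 U/mL and streptomycin 100 μg/mL. Compounds tested at 12.5, 25, 50, 100 and 200 μg/mL, added 4 h before stimulation with 1 μg/mL LPS for 48 h. Cells then washed twice in PBS (pH 7.4) and lysed in passive lysis buffer, and luciferase activity read.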

SMILES	Activity
CC(=O)[C@H](C)CCC1=CC2=CC[C@@H]3[C@@]4(C)C[C@@H](O)[C@H](O)[C@@](C)(CO)[C@@H]4CC[C@@]3(C)[C@]2(C)CC1	Active
CC1(C)CC[C@]2(C(=O)O)CC[C@]3(C)C(=CC[C@@H]4[C@@]5(C)C[C@@H](O)[C@@H](O)[C@@](C)(CO)[C@@H]5CC[C@]43C)[C@@H]2C1	Active

System: HEK293
Experiment: Antiinflammatory activity against LPS-stimulated NF-kappaB activated human HEK293 cells at 100 ug/ml pretreated for 4 hrs followed by challenge with LPS for 48 hrs by luciferase assay
Assay type: functional, cell-based
Method in brief: as §1

SMILES	Activity
CC(=O)[C@H](C)CCC1=CC2=CC[C@@H]3[C@@]4(C)C[C@@H](O)[C@H](O)[C@@](C)(CO)[C@@H]4CC[C@@]3(C)[C@]2(C)CC1	Active
CC1(C)CC[C@]2(C(=O)O)CC[C@]3(C)C(=CC[C@@H]4[C@@]5(C)C[C@@H](O)[C@@H](O)[C@@](C)(CO)[C@@H]5CC[C@]43C)[C@@H]2C1	Active

System: HEK293
Experiment: Antiinflammatory activity against LPS-stimulated NF-kappaB activated human HEK293 cells at 50 ug/ml pretreated for 4 hrs followed by challenge with LPS for 48 hrs by luciferase assay
Assay type: functional, cell-based
Method in brief: as §1

SMILES	Activity
CC(=O)[C@H](C)CCC1=CC2=CC[C@@H]3[C@@]4(C)C[C@@H](O)[C@H](O)[C@@](C)(CO)[C@@H]4CC[C@@]3(C)[C@]2(C)CC1	Active
CC1(C)CC[C@]2(C(=O)O)CC[C@]3(C)C(=CC[C@@H]4[C@@]5(C)C[C@@H](O)[C@@H](O)[C@@](C)(CO)[C@@H]5CC[C@]43C)[C@@H]2C1	Active

System: HEK293
Experiment: Antiinflammatory activity against LPS-stimulated NF-kappaB activated human HEK293 cells at 25 ug/ml pretreated for 4 hrs followed by challenge with LPS for 48 hrs by luciferase assay
Assay type: functional, cell-based
Method in brief: as §1

SMILES	Activity
CC(=O)[C@H](C)CCC1=CC2=CC[C@@H]3[C@@]4(C)C[C@@H](O)[C@H](O)[C@@](C)(CO)[C@@H]4CC[C@@]3(C)[C@]2(C)CC1	Active
CC1(C)CC[C@]2(C(=O)O)CC[C@]3(C)C(=CC[C@@H]4[C@@]5(C)C[C@@H](O)[C@@H](O)[C@@](C)(CO)[C@@H]5CC[C@]43C)[C@@H]2C1	Active

System: HEK293
Experiment: Antiinflammatory activity against LPS-stimulated NF-kappaB activated human HEK293 cells at 12.5 ug/ml pretreated for 4 hrs followed by challenge with LPS for 48 hrs by luciferase assay
Assay type: functional, cell-based
Method in brief: as §1

SMILES	Activity
CC(=O)[C@H](C)CCC1=CC2=CC[C@@H]3[C@@]4(C)C[C@@H](O)[C@H](O)[C@@](C)(CO)[C@@H]4CC[C@@]3(C)[C@]2(C)CC1	Active
CC1(C)CC[C@]2(C(=O)O)CC[C@]3(C)C(=CC[C@@H]4[C@@]5(C)C[C@@H](O)[C@@H](O)[C@@](C)(CO)[C@@H]5CC[C@]43C)[C@@H]2C1	Active

System: RAW264.7
Experiment: Cytotoxicity against LPS-stimulated mouse RAW264.7 cells assessed as decrease in cell viability upto 100 ug/mL for 4 hrs by MTT assay in presence of 10 ug/mL LPS measured after 24 hrs

SMILES	Activity
CC(=O)[C@H](C)CCC1=CC2=CC[C@@H]3[C@@]4(C)C[C@@H](O)[C@H](O)[C@@](C)(CO)[C@@H]4CC[C@@]3(C)[C@]2(C)CC1	Toxic
CC1(C)CC[C@]2(C(=O)O)CC[C@]3(C)C(=CC[C@@H]4[C@@]5(C)C[C@@H](O)[C@@H](O)[C@@](C)(CO)[C@@H]5CC[C@]43C)[C@@H]2C1	Toxic

System: RAW264.7
Experiment: Antiinflammatory activity against LPS-stimulated mouse RAW264.7 cells assessed as inhibition of nitric oxide production at 0.5 to 50 ug/ml pretreated for 4 hrs followed by challenge with 1 ug/mL LPS for 24 hrs by Griess reaction method relative to control

SMILES	inhibition
CC(=O)[C@H](C)CCC1=CC2=CC[C@@H]3[C@@]4(C)C[C@@H](O)[C@H](O)[C@@](C)(CO)[C@@H]4CC[C@@]3(C)[C@]2(C)CC1	Active
CC1(C)CC[C@]2(C(=O)O)CC[C@]3(C)C(=CC[C@@H]4[C@@]5(C)C[C@@H](O)[C@@H](O)[C@@](C)(CO)[C@@H]5CC[C@]43C)[C@@H]2C1	Active
